B1: tRNA (parent)
chain: GUUCCGUUGGCGUAAUGGUAACGCGUCUCCCUCCUAAGGAGAAGACUGCGGGUUCGAGUCCCGUACGGAACG

Variants at the floor of the assay were thinned out. Where only a bound is given, the exact number is not on record here.

Variants of B1 are the subject of the data set. Kind of data set: yeast fitness relative to wild type (ratio to wild type); higher = fitter; tRNA-Arg(CCU), competitive growth, 37 C, YPD. In short, it runs like this:
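Variants of the tRNA-Arg(CCU) gene, chemically synthesised with a 3% per-site mutation rate at 69 sites, were placed at the native genomic locus in Saccharomyces cerevisiae. The pooled strains were competed in YPD at 37°C for 24 hours in six parallel replicates. Gene amplicons from the start population and from each end population were read by 100-nucleotide paired-end sequencing. Darwinian fitness relative to wild type came from changes in genotype frequencies; genotypes needed ≥ 100 starting reads, and estimates < 0.5 were set to 0.5.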
Consider C4U U28C A36C G51A C66A, for which the yeast fitness was not above 0.5.

For G12C A37C A40U C46U, the yeast fitness came to 0.59.

Consider C11U A21U G68C, for which the yeast fitness came to 0.69.

On to C5G C24U C46A G68U, for which the yeast fitness is not above 0.5.

As to G12C G38A A40G A42C, the yeast fitness was not above 0.5.

Turning to G25C C62G, the yeast fitness worked out at 0.877.

As for U26A U47A C61A, the yeast fitness is not above 0.5.

With U7G C61U G68A, the yeast fitness is 0.533.

As for C11A C22U C55A, the yeast fitness is not above 0.5.

Regarding C4A G6A C33U A43U C49G G50C C61U C66U, the yeast fitness was not above 0.5.

Take A43C G52A: the yeast fitness turned out to be 0.887.

Consider A43C G50A G67A, for which the yeast fitness is not above 0.5.

For U13G C46U A65G, the yeast fitness came to 0.773.

Regarding U2C C27U A43G, the yeast fitness was determined as 0.593.

Consider U16G G25A U28G C34U G63C, for which the yeast fitness is not above 0.5.

In the case of C11G C29U C61A, the yeast fitness was not above 0.5.

Regarding C11U C29U C30G, the yeast fitness stood at 0.549.

Consider A43U A57C, for which the yeast fitness was 0.726.

For C5U C11U C24A C55A A65G, the yeast fitness is not above 0.5.

Take C22U A40G C46U G63A: the yeast fitness is not above 0.5.

A21U A36U A65G: the yeast fitness came to 0.589.

On to C5A G17A C34A, for which the yeast fitness was not above 0.5.

As to G6C C22A C31G A65C, the yeast fitness is not above 0.5.

For C5G A14C C31G G56A A70U, the yeast fitness was not above 0.5.

With A21C A42U G52A C60A A69G, the yeast fitness is not above 0.5.

Regarding G12A U13G, the yeast fitness worked out at 0.869.

In the case of U7C G12A U13G A14C U35C C49U, the yeast fitness is not above 0.5.

Regarding A14U A69U A70C, the yeast fitness was not above 0.5.

For the variant C5U C22U C31U C49A U59C A69U, the yeast fitness was not above 0.5.

With C11A G25A A43G A65C, the yeast fitness was not above 0.5.

With C22G C30U A37G A43U, the yeast fitness was found to be 0.549.

Turning to G10C U26A C27U C31G A42U U47A U53C, the yeast fitness turned out to be 0.721.

As to G10C G18C C24U, the yeast fitness is not above 0.5.

With C5A C31A, the yeast fitness was determined as 0.971.

Consider U3A C4U U7A C24U A70G, for which the yeast fitness is not above 0.5.

With A14C C29U C31U A36G A45U A70G, the yeast fitness was not above 0.5.

For C4A G9C C30A G39A, the yeast fitness was found to be 0.51.

In the case of C11A U16C C31U A69U, the yeast fitness is not above 0.5.

Regarding C5A U35C C66U, the yeast fitness turned out to be 0.579.

For the variant C30U A43U, the yeast fitness was 1.03.

With C5U A45C C49U G56A, the yeast fitness was found to be 0.616.

Turning to G39A A42G G67C, the yeast fitness is not above 0.5.

Consider C5A U59A C66A, for which the yeast fitness is not above 0.5.

For the variant A36G U64C C66U, the yeast fitness was determined as 0.768.

Take C11U A14C U54A: the yeast fitness was not above 0.5.

Consider U28G U54G A65C G67A, for which the yeast fitness is not above 0.5.

Consider C24U C62U, for which the yeast fitness came to 0.976.

Take U8G G25C G52C: the yeast fitness is not above 0.5.

Take U53A C55A C62U G63A A65U: the yeast fitness was not above 0.5.

Take C5A C27A C34G: the yeast fitness came to 0.507.

U19C A21U C22A C49U: the yeast fitness is 0.536.

On to G41A C61A, for which the yeast fitness was determined as 0.742.

On to U8A G25C A37C, for which the yeast fitness was not above 0.5.

Regarding U16C C30G, the yeast fitness worked out at 0.708.

In the case of G39A C60U, the yeast fitness is 0.81.

For the variant A14G C34G A45U, the yeast fitness was not above 0.5.

Consider A15U G38C, for which the yeast fitness came to 0.699.

As to U3G G9C C33G C46U, the yeast fitness is not above 0.5.

Take C30U A42U A43C A70C: the yeast fitness was not above 0.5.

As to U8C C22G C55G, the yeast fitness was not above 0.5.

In the case of U28C G50U, the yeast fitness was 0.602.

In the case of A43U C60G, the yeast fitness amounted to 0.655.

Regarding C4A A40C G41C, the yeast fitness was not above 0.5.

As for C5G G17C G50A A65U, the yeast fitness was not above 0.5.

For the variant C30A A65G, the yeast fitness came to 1.02.

With U7G C55G G63A G68C, the yeast fitness amounted to 0.525.

For G6C G38C C46A G67U, the yeast fitness was not above 0.5.

For C4A C5A U28G C31G U47C A57U A70G, the yeast fitness is not above 0.5.

As for U16C G44C C66U, the yeast fitness was not above 0.5.

For C11U C22G C34A C49U, the yeast fitness was not above 0.5.

As to C24U C27A G50U, the yeast fitness is not above 0.5.

Turning to A20U U47A A70C, the yeast fitness was 0.536.

As for C11U C24G C33A A40C, the yeast fitness stood at 0.955.

Regarding G12A U26A C46U, the yeast fitness came to 0.543.

As to G9A G23C U59A, the yeast fitness is not above 0.5.

Consider U26G C49U, for which the yeast fitness came out at 0.974.

A42U G63A G68C A69C: the yeast fitness is not above 0.5.

On to G9C G44C C61U, for which the yeast fitness worked out at 0.584.

As to U13G U35G A40G C61A, the yeast fitness was not above 0.5.

For U32A U54A, the yeast fitness is not above 0.5.

U7C C49U C55A: the yeast fitness was not above 0.5.

Consider C4A C5G A36U G63A, for which the yeast fitness is not above 0.5.

Take C4U U7A C22U U54C C66U G68C A69U: the yeast fitness is not above 0.5.

Turning to U3A C4U G67C, the yeast fitness amounted to 0.624.

As for C24U C27A C30G, the yeast fitness is not above 0.5.

In the case of C5U U16A C33U C61G A70U, the yeast fitness was not above 0.5.

Turning to C29U A45C C60A, the yeast fitness was found to be 0.598.

C4U C11G C34U G56A: the yeast fitness was not above 0.5.

Take A57C G68U: the yeast fitness turned out to be 0.696.

Take C29G U64G: the yeast fitness was 0.635.

For U3G C24U U28C, the yeast fitness came to 0.599.

G6A C29G A69C: the yeast fitness is not above 0.5.

For the variant U19A C27U G44A, the yeast fitness was 0.781.

In the case of U26G U59C, the yeast fitness turned out to be 0.936.

Consider C27G C29U A37U, for which the yeast fitness is not above 0.5.

Take U3C C55U C61A: the yeast fitness is not above 0.5.

Regarding A20C G56A G67A, the yeast fitness was 0.577.

Consider G23A C30U A37C A57C, for which the yeast fitness was not above 0.5.

Regarding A20U G50A U59C, the yeast fitness turned out to be 0.619.

Take C30U C61U: the yeast fitness amounted to 0.826.

With C30U C31G A57U, the yeast fitness is not above 0.5.

Consider C24G A36C A42U A43G, for which the yeast fitness is not above 0.5.

With A20G A37U, the yeast fitness turned out to be 0.795.

For the variant C5A C27A U28G C55U, the yeast fitness was not above 0.5.

U8C G9A A42G: the yeast fitness was determined as 0.514.

As for U32C C60G, the yeast fitness stood at 0.552.

C11G C27U A36U A37U G41C A43C C49G C62G: the yeast fitness was determined as 0.604.

With U2A A40G A69U, the yeast fitness is 0.553.

For U7G C24G A65U C66U, the yeast fitness was not above 0.5.

Regarding A15G C27A C60G, the yeast fitness is not above 0.5.

As to C11G C27U C60A, the yeast fitness was 0.535.

For A15G G23A G48A, the yeast fitness was found to be 0.675.

C4U G12C U28G C62G A70U: the yeast fitness was not above 0.5.

Consider C22U C31U U47G, for which the yeast fitness is not above 0.5.

For A15C U26G U28C A37G G41A C49G C62U, the yeast fitness was not above 0.5.

Regarding U3C A15C A36C U47A C62G, the yeast fitness is not above 0.5.

As for U26A C55A G68C, the yeast fitness was not above 0.5.

Take U28C G39C: the yeast fitness was determined as 0.578.

With G17A G25A, the yeast fitness was 0.886.

On to A21G C34A, for which the yeast fitness was determined as 0.646.

For the variant U2C U3C A45G C61A, the yeast fitness is not above 0.5.

Regarding C4A A20U C30U, the yeast fitness was not above 0.5.

As for A36C G38C, the yeast fitness was 0.524.

Turning to G6A A21G C46A C55U G56A, the yeast fitness is not above 0.5.

Take G38C G48A C61A G67C: the yeast fitness is not above 0.5.

On to C29G C30U, for which the yeast fitness was determined as 0.632.

In the case of C11A G48A, the yeast fitness was 0.642.

Turning to U7G C27U C33U A57U, the yeast fitness is not above 0.5.

Take U13G G39C: the yeast fitness amounted to 0.735.

A36U C46A: the yeast fitness was determined as 0.763.

On to U59A A65G, for which the yeast fitness was determined as 1.11.

On to U8C C30G, for which the yeast fitness worked out at 0.674.

For A15G G56A, the yeast fitness was 0.971.

On to U26A A40C U54A, for which the yeast fitness was not above 0.5.

Turning to C34G G44A C49A U53A A69U, the yeast fitness was not above 0.5.

With U7C C46U U59G G67U, the yeast fitness is not above 0.5.

For U8C A20G C61G, the yeast fitness was not above 0.5.

Consider U8C U28G C30G A40C A42U, for which the yeast fitness worked out at 0.54.

U28A C60G: the yeast fitness was 0.572.

For U59C A69U, the yeast fitness was found to be 1.02.

As for C33U A43U C49G G50C A65C, the yeast fitness is not above 0.5.

For G10C U32A, the yeast fitness is 0.53.

U19A C22U U32C C60G: the yeast fitness was not above 0.5.

With A15C C30U C33G, the yeast fitness was not above 0.5.

C5G C11A C46G: the yeast fitness turned out to be 0.639.

With A42G A57G, the yeast fitness worked out at 0.768.

For C11G A42G, the yeast fitness turned out to be 0.649.

For C22G C27G C29G C49U, the yeast fitness is not above 0.5.

Regarding C22A C46U, the yeast fitness was determined as 1.1.

As to A20U G25C U35C C60G, the yeast fitness is not above 0.5.

C4G C55U C66G: the yeast fitness was not above 0.5.

Regarding G18A A40G, the yeast fitness amounted to 0.74.

As to G56C A70G, the yeast fitness amounted to 0.672.

U16A C24U: the yeast fitness came to 1.06.

For U16G C29U C31A A57C G67C, the yeast fitness was not above 0.5.

As for C4U G12A A42U, the yeast fitness was not above 0.5.

On to C11G G18C U26C C31G C46U C60G C61G A65C, for which the yeast fitness amounted to 0.61.

Consider U13G G25A U59C, for which the yeast fitness was 0.681.

In the case of G6A C11A A20G C62A, the yeast fitness is not above 0.5.

Turning to C29G U35A G58C C66U, the yeast fitness is not above 0.5.

In the case of A15G G23C C30A A42C G51C, the yeast fitness worked out at 0.537.

In the case of C4G U16C C31U A70U, the yeast fitness is not above 0.5.

With G56A G58C C61G, the yeast fitness stood at 0.707.

Turning to U26A C30A A37C A43U G51C, the yeast fitness is 0.595.

Turning to U32C A37U G52A C66A, the yeast fitness is not above 0.5.

For the variant U16C C22U C33G C55G, the yeast fitness was 0.53.

In the case of U16C G44A C49U U54C G56C, the yeast fitness is not above 0.5.

Source of the values: the RNAGym collection of RNA variant scans (doi:10.1126/science.aae0568).
